Tests used:
[1] = system: Mycobacterium avium subsp. paratuberculosis; assay: Antituberculosis activity against Mycobacterium paratuberculosis ATCC 19698 isolated from bovine assessed as lowest drug level producing inhibition at 10^6 CFU of inoculum by agar counting method; type: functional
Method in brief: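 ATCC 19698 at 10^6 CFU was exposed to drug (1.0–64.0 μg/ml) in MGIT ParaTB medium at 37°C. Aliquots taken at 3 and 5 days were centrifuged, resuspended in PBS and declumped with glass beads. Serial dilutions were plated in quadruplicate on 7H10/OADC/mycobactin J and counted after 8 weeks. Inhibition is the lowest concentration giving a 2 log10 (99%) CFU reduction.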

[2] = system: Mycobacterium avium subsp. paratuberculosis; assay: Antituberculosis activity against Mycobacterium paratuberculosis ATCC 19698 isolated from bovine assessed as minimum drug level resulting in no detectable growth at 10^6 CFU of inoculum after 56 days by MGIT 960 susceptibility test; type: functional
Method in brief: (§1)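 M. paratuberculosis ATCC 19698 at 10^6 CFU per MGIT ParaTB tube in duplicate, drugs at final 1.0–64.0 μg/ml, 37°C in MGIT 960. Inhibition is the lowest concentration whose time to detection exceeds the 1:100 diluted-inoculum solvent control. No detectable growth means the tube never signals positive through 56 days.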

[3] = system: Mycobacterium avium subsp. paratuberculosis; assay: Antituberculosis activity against Mycobacterium paratuberculosis ATCC 19698 isolated from bovine assessed as lowest drug level producing inhibition at 10^6 CFU of inoculum by MGIT 960 susceptibility test; type: functional; method in brief: as §1
[4] = system: Mycobacterium avium subsp. paratuberculosis; assay: Antituberculosis activity against Mycobacterium paratuberculosis B238 isolated from bovine assessed as minimum drug level required for inhibition by MGIT 960 susceptibility test; type: functional
Method in brief: (§2)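 10^5 to 10^6 CFU from single-cell suspensions inoculated in duplicate into MGIT ParaTB medium with supplement and egg yolk. Drugs were at final 0.5–64.0 μg/ml, with 128.0 μg/ml added for some strains. Tubes were incubated at 37°C in MGIT 960. Inhibition is the lowest concentration giving a time to detection longer than a drug-free 1:100 inoculum control. Killing is no positive signal through 56 days.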

[5] = system: Mycobacterium avium subsp. paratuberculosis; assay: Antituberculosis activity against Mycobacterium paratuberculosis ATCC 19698 isolated from bovine assessed as viability after 5 to 8 days by standard plate count method
[6] = system: Mycobacterium avium subsp. paratuberculosis; assay: Antituberculosis activity against Mycobacterium paratuberculosis UCF-7 isolated from Crohn's disease patient assessed as colony counts at 2 ug after 12 days by MGIT 960 susceptibility test; type: functional
[7] = system: Mycobacterium avium subsp. paratuberculosis; assay: Antituberculosis activity against Mycobacterium paratuberculosis B213 isolated from bovine assessed as minimum drug level required for inhibition by MGIT 960 susceptibility test; type: functional; method in brief: as §2
[8] = system: Mycobacterium avium; assay: Antituberculosis activity against Mycobacterium avium ATCC 35712 isolated from chicken assessed as minimum drug level required for killing after 56 days by MGIT 960 susceptibility test; type: functional; method in brief: as §2
[9] = system: Mycobacterium avium; assay: Antituberculosis activity against Mycobacterium avium ATCC 35712 isolated from chicken assessed as minimum drug level required for inhibition by MGIT 960 susceptibility test; type: functional; method in brief: as §2
[10] = system: Mycobacterium avium subsp. paratuberculosis; assay: Antituberculosis activity against Mycobacterium paratuberculosis B213 isolated from bovine assessed as minimum drug level required for killing after 56 days by MGIT 960 susceptibility test; type: functional; method in brief: as §2
[11] = system: Mycobacterium avium subsp. paratuberculosis; assay: Antituberculosis activity against Mycobacterium paratuberculosis B238 isolated from bovine assessed as minimum drug level required for killing after 56 days by MGIT 960 susceptibility test; type: functional; method in brief: as §2
[12] = system: Mycobacterium avium subsp. paratuberculosis; assay: Antituberculosis activity against Mycobacterium paratuberculosis JTC303 isolated from bovine assessed as minimum drug level required for inhibition by MGIT 960 susceptibility test; type: functional; method in brief: as §2
[13] = system: Mycobacterium avium subsp. paratuberculosis; assay: Antituberculosis activity against Mycobacterium paratuberculosis B236 isolated from bovine assessed as minimum drug level required for killing after 56 days by MGIT 960 susceptibility test; type: functional; method in brief: as §2
[14] = system: Mycobacterium avium subsp. paratuberculosis; assay: Antituberculosis activity against Mycobacterium paratuberculosis UCF-5 isolated from Crohn's disease patient assessed as minimum drug level required for killing after 56 days by MGIT 960 susceptibility test; type: functional; method in brief: as §2
[15] = system: Mycobacterium avium subsp. paratuberculosis; assay: Antituberculosis activity against Mycobacterium paratuberculosis UCF-7 isolated from Crohn's disease patient assessed as minimum drug level required for killing after 56 days by MGIT 960 susceptibility test; type: functional; method in brief: as §2
[16] = system: Mycobacterium avium subsp. paratuberculosis; assay: Antituberculosis activity against Mycobacterium paratuberculosis B236 isolated from bovine assessed as minimum drug level required for inhibition by MGIT 960 susceptibility test; type: functional; method in brief: as §2
[17] = system: Mycobacterium avium subsp. paratuberculosis; assay: Antituberculosis activity against Mycobacterium paratuberculosis UCF-4 isolated from Crohn's disease patient assessed as minimum drug level required for inhibition by MGIT 960 susceptibility test; type: functional; method in brief: as §2
[18] = system: Mycobacterium avium subsp. paratuberculosis; assay: Antituberculosis activity against Mycobacterium paratuberculosis UCF-5 isolated from Crohn's disease patient assessed as minimum drug level required for inhibition by MGIT 960 susceptibility test; type: functional; method in brief: as §2
[19] = system: Mycobacterium avium subsp. paratuberculosis; assay: Antituberculosis activity against Mycobacterium paratuberculosis JTC303 isolated from bovine assessed as minimum drug level required for killing after 56 days by MGIT 960 susceptibility test; type: functional; method in brief: as §2
[20] = system: Mycobacterium avium subsp. paratuberculosis; assay: Antituberculosis activity against Mycobacterium paratuberculosis UCF-4 isolated from Crohn's disease patient assessed as minimum drug level required for killing after 56 days by MGIT 960 susceptibility test; type: functional; method in brief: as §2
[21] = system: Mycobacterium avium subsp. paratuberculosis; assay: Antituberculosis activity against Mycobacterium paratuberculosis UCF-7 isolated from Crohn's disease patient assessed as colony counts at 4 ug after 12 days by MGIT 960 susceptibility test; type: functional
[22] = system: Mycobacterium avium subsp. paratuberculosis; assay: Antituberculosis activity against Mycobacterium paratuberculosis UCF-7 isolated from Crohn's disease patient assessed as minimum drug level required for inhibition by MGIT 960 susceptibility test; type: functional; method in brief: as §2

CCn1cc(C(=O)O)c(=O)c2ccc(C)nc21 [NALIDIXIC ACID]
Activity [1]: >64 µg/mL | Activity [2]: >64 µg/mL | Activity [3]: >64 µg/mL

O=C(O)c1cn(C2CC2)c2cc(N3CCNCC3)c(F)cc2c1=O [CIPROFLOXACIN]
Activity [4]: 4 µg/mL | log10CFU/ml [5]: 1 | log10CFU/ml [6]: 1.98 | Activity [7]: 4 µg/mL | Activity [1]: 1 µg/mL | Activity [8]: 64 µg/mL | Activity [9]: 16 µg/mL | Activity [10]: 16 µg/mL | Activity [11]: 16 µg/mL | Activity [12]: 2 µg/mL | Activity [13]: 16 µg/mL | Activity [14]: 4 µg/mL | Activity [15]: 4 µg/mL | Activity [16]: 4 µg/mL | Activity [2]: 32 µg/mL | Activity [17]: 1 µg/mL | Activity [18]: 2 µg/mL | Activity [19]: 8 µg/mL | Activity [20]: 4 µg/mL | Activity [3]: 1 µg/mL | log10CFU/ml [21]: 0.76 | Activity [22]: 1 µg/mL

From ChEMBL document CHEMBL1151475, “Thiopurine drugs azathioprine and 6-mercaptopurine inhibit Mycobacterium paratuberculosis growth in vitro” (2008)
